≈ marks a conversion by molar mass, not a printed value.
tested on: not listed separately; assay: Oral bioavailability in Beagle dog at 1 mg/kg; format: ADME, organism-based, Canis lupus familiaris; conditions: in vivo

| bioavailability | Compound |
| --- | --- |
| 49% | COc1cccc2c1c(NS(=O)(=O)c1ccc(Cl)s1)nn2Cc1cccc(CNC(C)=O)c1 |

tested on: not listed separately; assay: Volume of distribution at steady state in Beagle dog at 0.5 mg/kg, iv; format: ADME, organism-based, Canis lupus familiaris; set-up: dose 0.5 mg/kg, route intravenous; conditions: beagle, in vivo, read-out: Vdss

| Vd | Compound |
| --- | --- |
| 5 L/kg | COc1cccc2c1c(NS(=O)(=O)c1ccc(Cl)s1)nn2Cc1cccc(CNC(=O)C(C)(C)N)c1 |
| 3.2 L/kg | COc1cccc2c1c(NS(=O)(=O)c1ccc(Cl)s1)nn2Cc1cccc(CNC(C)=O)c1 |
| 5.7 L/kg | COc1cccc2c1c(NS(=O)(=O)c1ccc(Cl)s1)nn2Cc1cccc(CNC(=O)C2COCCN2C)c1 (single isomer, unassigned; isomer B) |

tested on: not listed separately; assay: Dissociation constant, pKa of the compound; format: physicochemical; conditions: not given

| pKa | Compound |
| --- | --- |
| 6.76 | COc1cccc2c1c(NS(=O)(=O)c1ccc(Cl)c(Cl)c1)nn2Cc1cccc(CNC(=O)C(C)(C)O)c1 |
| 7.26 | COc1cccc2c1c(NS(=O)(=O)c1ccc(C)c(F)c1)nn2Cc1cccc(CNC(=O)C(C)(C)O)c1 |
| 5.62 | CC(=O)NCc1cccc(Cn2nc(NS(=O)(=O)c3ccc(Cl)s3)c3c(F)cccc32)c1 |
| 6.82 | COc1cccc2c1c(NS(=O)(=O)c1cccc(Cl)c1Cl)nn2Cc1cccc(CNC(=O)C(C)(C)O)c1 |
| 5.93 | CC(=O)NCc1cccc(Cn2nc(NS(=O)(=O)c3ccc(Cl)s3)c3ccccc32)c1 |
| 6.6 | COc1cccc2c1c(NS(=O)(=O)c1ccc(Cl)s1)nn2Cc1cccc(CNC(C)=O)c1 |

tested on: not listed separately; assay: Plasma protein binding in human by equilibrium dialysis technique; format: ADME, cell-free; conditions: read-out: PPB (converted)
Procedure, shortened: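 Rapid equilibrium dialysis in CD rat, beagle dog or human plasma, with compound at a nominal 1 μg/mL; n = 3.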

| fraction unbound | Compound |
| --- | --- |
| 0.04 | COc1cccc2c1c(NS(=O)(=O)c1ccc(Cl)s1)nn2Cc1cccc(CNC(=O)C(C)(C)N)c1 |
| 0.005 | COc1cccc2c1c(NS(=O)(=O)c1ccc(Cl)s1)nn2Cc1cccc(CNC(C)=O)c1 |
| 0.014 | COc1cccc2c1c(NS(=O)(=O)c1ccc(Cl)s1)nn2Cc1cccc(CNC(=O)C2COCCN2C)c1 (single isomer, unassigned; isomer B) |

molecular target: T1, C-C chemokine receptor type 4 (Homo sapiens, UniProt P51679); assay: Antagonist activity at CCR4 receptor in human whole blood assessed as F-actin polymerization after 30 mins by FACS-based flow cytometric analysis; conditions: read-out: pA2 (converted)
T1 sequence (P51679 whole entry): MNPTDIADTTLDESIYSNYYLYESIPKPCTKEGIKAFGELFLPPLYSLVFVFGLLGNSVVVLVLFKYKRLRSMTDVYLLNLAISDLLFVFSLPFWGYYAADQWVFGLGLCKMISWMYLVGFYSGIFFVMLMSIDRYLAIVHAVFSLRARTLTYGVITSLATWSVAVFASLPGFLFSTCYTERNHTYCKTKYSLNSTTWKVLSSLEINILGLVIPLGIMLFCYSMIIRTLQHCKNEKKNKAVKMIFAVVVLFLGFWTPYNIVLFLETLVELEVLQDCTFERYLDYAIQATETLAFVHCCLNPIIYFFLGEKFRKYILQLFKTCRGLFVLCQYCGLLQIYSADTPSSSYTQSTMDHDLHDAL

| Kb | Compound |
| --- | --- |
| 141 nM | COc1cccc2c1c(NS(=O)(=O)c1ccc(Cl)s1)nn2Cc1cccc(CNC(=O)C(C)(C)N)c1 |
| 1260 nM | COc1cccc2c1c(NS(=O)(=O)c1ccc(C)c(F)c1)nn2Cc1cccc(CNC(=O)C(C)(C)O)c1 |
| 5010 nM | CC(=O)NCc1cccc(Cn2nc(NS(=O)(=O)c3ccc(Cl)s3)c3c(F)cccc32)c1 |
| 251 nM | COc1cccc2c1c(NS(=O)(=O)c1ccc(Cl)s1)nn2Cc1cccc(CNC(=O)C2COCCN2C)c1 (single isomer, unassigned; isomer B) |

tested on: not listed separately; assay: Kinetic solubility of the compound by chemiluminescent nitrogen detection assay; format: physicochemical; conditions: read-out: Kinetic_solubility

| solubility kinetic | Compound |
| --- | --- |
| 76 µg/mL (≈ 132 µM) | COc1cccc2c1c(NS(=O)(=O)c1ccc(Cl)c(Cl)c1)nn2Cc1cccc(CNC(=O)C(C)(C)O)c1 |
| ≥ 180 µg/mL | COc1cccc2c1c(NS(=O)(=O)c1ccc(Cl)s1)nn2Cc1cccc(CNC(=O)C(C)(C)N)c1 |
| 36 µg/mL (≈ 66.6 µM) | COc1cccc2c1c(NS(=O)(=O)c1ccc(C)c(F)c1)nn2Cc1cccc(CNC(=O)C(C)(C)O)c1 |
| ≥ 139 µg/mL | CC(=O)NCc1cccc(Cn2nc(NS(=O)(=O)c3ccc(Cl)s3)c3c(F)cccc32)c1 |
| 157 µg/mL (≈ 272 µM) | COc1cccc2c1c(NS(=O)(=O)c1cccc(Cl)c1Cl)nn2Cc1cccc(CNC(=O)C(C)(C)O)c1 |
| ≥ 117 µg/mL | CC(=O)NCc1cccc(Cn2nc(NS(=O)(=O)c3ccc(Cl)s3)c3ccccc32)c1 |
| ≥ 124 µg/mL | COc1cccc2c1c(NS(=O)(=O)c1ccc(Cl)s1)nn2Cc1cccc(CNC(C)=O)c1 |
| ≥ 180 µg/mL | COc1cccc2c1c(NS(=O)(=O)c1ccc(Cl)s1)nn2Cc1cccc(CNC(=O)C2COCCN2C)c1 (single isomer, unassigned; isomer B) |

tested on: not listed separately; assay: Lipophilicity, log D of the compound by chromatographic analysis; format: physicochemical; conditions: not given
Procedure, shortened: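 Chromatographic log D measured at pH 7.4.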

| chromatographic logD | Compound |
| --- | --- |
| 5.1 | COc1cccc2c1c(NS(=O)(=O)c1ccc(Cl)c(Cl)c1)nn2Cc1cccc(CNC(=O)C(C)(C)O)c1 |
| 3.3 | COc1cccc2c1c(NS(=O)(=O)c1ccc(Cl)s1)nn2Cc1cccc(CNC(=O)C(C)(C)N)c1 |
| 4.5 | COc1cccc2c1c(NS(=O)(=O)c1ccc(C)c(F)c1)nn2Cc1cccc(CNC(=O)C(C)(C)O)c1 |
| 3 | CC(=O)NCc1cccc(Cn2nc(NS(=O)(=O)c3ccc(Cl)s3)c3c(F)cccc32)c1 |
| 4.7 | COc1cccc2c1c(NS(=O)(=O)c1cccc(Cl)c1Cl)nn2Cc1cccc(CNC(=O)C(C)(C)O)c1 |
| 3.3 | CC(=O)NCc1cccc(Cn2nc(NS(=O)(=O)c3ccc(Cl)s3)c3ccccc32)c1 |
| 4.1 | COc1cccc2c1c(NS(=O)(=O)c1ccc(Cl)s1)nn2Cc1cccc(CNC(C)=O)c1 |
| 4.4 | COc1cccc2c1c(NS(=O)(=O)c1ccc(Cl)s1)nn2Cc1cccc(CNC(=O)C2COCCN2C)c1 (single isomer, unassigned; isomer B) |

molecular target: T1, C-C chemokine receptor type 4; assay: Antagonist activity at human recombinant CCR4 receptor expressed in CHO cell membranes by [35S]GTPgammaS binding assay; format: functional; conditions: not given

| IC50 | Compound |
| --- | --- |
| 398 nM | COc1cccc2c1c(NS(=O)(=O)c1ccc(Cl)c(Cl)c1)nn2Cc1cccc(CNC(=O)C(C)(C)O)c1 |
| 15.8 nM | COc1cccc2c1c(NS(=O)(=O)c1ccc(Cl)s1)nn2Cc1cccc(CNC(=O)C(C)(C)N)c1 |
| 15.8 nM | COc1cccc2c1c(NS(=O)(=O)c1ccc(C)c(F)c1)nn2Cc1cccc(CNC(=O)C(C)(C)O)c1 |
| 79.4 nM | CC(=O)NCc1cccc(Cn2nc(NS(=O)(=O)c3ccc(Cl)s3)c3c(F)cccc32)c1 |
| 398 nM | COc1cccc2c1c(NS(=O)(=O)c1cccc(Cl)c1Cl)nn2Cc1cccc(CNC(=O)C(C)(C)O)c1 |
| 251 nM | CC(=O)NCc1cccc(Cn2nc(NS(=O)(=O)c3ccc(Cl)s3)c3ccccc32)c1 |
| 6.31 nM | COc1cccc2c1c(NS(=O)(=O)c1ccc(Cl)s1)nn2Cc1cccc(CNC(=O)C2COCCN2C)c1 (single isomer, unassigned; isomer B) |

tested on: not listed separately; assay: Volume of distribution at steady state in CD rat at 1 mg/kg, iv and 1 mg/kg, po; format: ADME, organism-based; conditions: in vivo, read-out: Vdss
Procedure, shortened: (§1)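 CD rat pharmacokinetics, with compounds given as solutions in DMSO–PEG200–H₂O (5:45:50); one analogue used a 10:40:50 ratio.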

| Vd | Compound |
| --- | --- |
| 0.84 L/kg | COc1cccc2c1c(NS(=O)(=O)c1ccc(Cl)s1)nn2Cc1cccc(CNC(=O)C(C)(C)N)c1 |
| 1 L/kg | COc1cccc2c1c(NS(=O)(=O)c1ccc(Cl)s1)nn2Cc1cccc(CNC(=O)C2COCCN2C)c1 (single isomer, unassigned; isomer B) |

tested on: not listed separately; assay: Oral bioavailability in CD rat at 1 mg/kg; format: ADME, organism-based; conditions: in vivo; procedure, shortened: as §1

| bioavailability | Compound |
| --- | --- |
| 29% | COc1cccc2c1c(NS(=O)(=O)c1ccc(Cl)s1)nn2Cc1cccc(CNC(=O)C(C)(C)N)c1 |
| 68% | COc1cccc2c1c(NS(=O)(=O)c1ccc(Cl)s1)nn2Cc1cccc(CNC(=O)C2COCCN2C)c1 (single isomer, unassigned; isomer B) |

tested on: not listed separately; assay: in vivo; conditions: beagle, dog, iv, 0.5 mg/kg

| half-life | Compound |
| --- | --- |
| 2.4 h | COc1cccc2c1c(NS(=O)(=O)c1ccc(Cl)s1)nn2Cc1cccc(CNC(=O)C(C)(C)N)c1 |
| 2.6 h | COc1cccc2c1c(NS(=O)(=O)c1ccc(Cl)s1)nn2Cc1cccc(CNC(=O)C2COCCN2C)c1 (single isomer, unassigned; isomer B) |

tested on: not listed separately; assay: in vivo; conditions: beagle, dog, iv, 0.5 mg/kg; remark: another data set of the same source

| clearance | Compound |
| --- | --- |
| 18 mL/min/kg | COc1cccc2c1c(NS(=O)(=O)c1ccc(Cl)s1)nn2Cc1cccc(CNC(=O)C(C)(C)N)c1 |
| 22 mL/min/kg | COc1cccc2c1c(NS(=O)(=O)c1ccc(Cl)s1)nn2Cc1cccc(CNC(=O)C2COCCN2C)c1 (single isomer, unassigned; isomer B) |

tested on: not listed separately; assay: in vivo; conditions: CD, rat, iv, 1 mg/kg

| clearance | Compound |
| --- | --- |
| 15 mL/min/kg | COc1cccc2c1c(NS(=O)(=O)c1ccc(Cl)s1)nn2Cc1cccc(CNC(=O)C(C)(C)N)c1 |
| 24 mL/min/kg | COc1cccc2c1c(NS(=O)(=O)c1ccc(Cl)s1)nn2Cc1cccc(CNC(=O)C2COCCN2C)c1 (single isomer, unassigned; isomer B) |

tested on: not listed separately; assay: in vivo; conditions: CD, rat, iv, 1 mg/kg; remark: another data set of the same source

| half-life | Compound |
| --- | --- |
| 1.3 h | COc1cccc2c1c(NS(=O)(=O)c1ccc(Cl)s1)nn2Cc1cccc(CNC(=O)C(C)(C)N)c1 |
| 1.3 h | COc1cccc2c1c(NS(=O)(=O)c1ccc(Cl)s1)nn2Cc1cccc(CNC(=O)C2COCCN2C)c1 (single isomer, unassigned; isomer B) |
